The M2OR odorant receptor database
Positions count from the first letter of the chain named.

Legend:
Settings in all cases: stereoisomer not certain
O5AN1 = test system: T1, O5AN1
T1 sequence (whole entry): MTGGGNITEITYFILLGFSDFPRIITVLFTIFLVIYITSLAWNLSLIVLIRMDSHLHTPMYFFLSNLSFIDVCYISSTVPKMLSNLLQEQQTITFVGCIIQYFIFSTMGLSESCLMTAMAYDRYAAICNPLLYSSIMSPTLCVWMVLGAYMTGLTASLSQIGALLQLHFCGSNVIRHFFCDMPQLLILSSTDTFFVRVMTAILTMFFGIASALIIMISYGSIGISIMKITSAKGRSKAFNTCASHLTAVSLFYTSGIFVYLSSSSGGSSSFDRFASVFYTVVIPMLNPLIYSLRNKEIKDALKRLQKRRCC
Outline: (§1)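 Transient luciferase assays in mammalian cell lines were common, though methods varied by source. The values come from published papers and their supplementary material, with extra details from the original authors when needed. Responsive refers to a measured signal the original authors judged statistically different from baseline, and non-responsive (inactive) to the remainder.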

O56A4 I247V = test system: T2, O56A4 I247V
T2 sequence (whole entry): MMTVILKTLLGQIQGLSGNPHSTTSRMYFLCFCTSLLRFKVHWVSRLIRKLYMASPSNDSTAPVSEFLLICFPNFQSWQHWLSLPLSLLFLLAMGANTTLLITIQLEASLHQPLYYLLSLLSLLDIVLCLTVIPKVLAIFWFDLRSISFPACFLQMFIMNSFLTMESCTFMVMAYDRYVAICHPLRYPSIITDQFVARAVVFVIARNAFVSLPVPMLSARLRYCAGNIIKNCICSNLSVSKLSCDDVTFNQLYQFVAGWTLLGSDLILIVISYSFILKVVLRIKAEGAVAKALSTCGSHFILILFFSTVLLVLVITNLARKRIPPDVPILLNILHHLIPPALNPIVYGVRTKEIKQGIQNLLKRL
Outline: as §1

O56A4 = test system: T3, O56A4
T3 sequence (whole entry): T2 sequence (whole entry) with V247I
Outline: as §1

O56A5 V104L = test system: T4, O56A5 V104L
T4 sequence (whole entry): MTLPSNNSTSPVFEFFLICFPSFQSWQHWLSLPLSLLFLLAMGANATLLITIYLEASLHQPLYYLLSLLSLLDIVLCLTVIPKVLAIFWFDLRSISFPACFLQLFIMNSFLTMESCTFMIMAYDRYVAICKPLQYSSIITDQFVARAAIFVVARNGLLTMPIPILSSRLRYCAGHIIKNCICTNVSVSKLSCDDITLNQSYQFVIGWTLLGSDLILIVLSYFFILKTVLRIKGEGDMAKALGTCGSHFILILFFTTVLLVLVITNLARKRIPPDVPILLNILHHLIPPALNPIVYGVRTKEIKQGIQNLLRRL
Outline: as §1

O56B1 C106R L214F = test system: T5, O56B1 C106R L214F
T5 sequence (whole entry): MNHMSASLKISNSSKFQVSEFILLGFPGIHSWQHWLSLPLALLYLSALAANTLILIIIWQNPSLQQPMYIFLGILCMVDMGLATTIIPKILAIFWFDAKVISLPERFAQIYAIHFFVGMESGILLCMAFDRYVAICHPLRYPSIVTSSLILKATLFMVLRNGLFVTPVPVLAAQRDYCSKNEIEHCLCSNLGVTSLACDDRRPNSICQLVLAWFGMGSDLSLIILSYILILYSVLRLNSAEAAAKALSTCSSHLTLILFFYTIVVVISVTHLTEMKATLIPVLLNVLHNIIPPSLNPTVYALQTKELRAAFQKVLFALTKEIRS
Outline: as §1

O56B1 L214F = test system: T6, O56B1 L214F
T6 sequence (whole entry): T5 sequence (whole entry) with R106C
Outline: as §1

O56B4 = test system: T7, O56B4
T7 sequence (whole entry): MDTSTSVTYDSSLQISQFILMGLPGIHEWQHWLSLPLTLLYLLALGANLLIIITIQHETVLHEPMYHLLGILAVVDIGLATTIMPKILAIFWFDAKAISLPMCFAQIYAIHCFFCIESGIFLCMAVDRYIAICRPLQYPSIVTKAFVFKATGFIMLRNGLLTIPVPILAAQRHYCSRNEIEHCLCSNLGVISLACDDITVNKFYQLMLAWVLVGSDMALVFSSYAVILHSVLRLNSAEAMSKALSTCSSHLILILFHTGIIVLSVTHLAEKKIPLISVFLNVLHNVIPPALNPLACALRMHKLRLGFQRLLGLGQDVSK
Outline: as §1

O5AC2 = test system: T8, O5AC2
T8 sequence (whole entry): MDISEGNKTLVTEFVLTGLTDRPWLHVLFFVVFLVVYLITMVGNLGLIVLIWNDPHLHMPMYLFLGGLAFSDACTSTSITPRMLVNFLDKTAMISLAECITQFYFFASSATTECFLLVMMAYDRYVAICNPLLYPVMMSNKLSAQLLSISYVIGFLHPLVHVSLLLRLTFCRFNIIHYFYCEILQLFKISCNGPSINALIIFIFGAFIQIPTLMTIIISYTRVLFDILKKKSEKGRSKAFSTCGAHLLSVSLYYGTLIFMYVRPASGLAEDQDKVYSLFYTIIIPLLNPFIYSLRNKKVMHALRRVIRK
Outline: as §1

O5AK2 M92I = test system: T9, O5AK2 M92I
T9 sequence (whole entry): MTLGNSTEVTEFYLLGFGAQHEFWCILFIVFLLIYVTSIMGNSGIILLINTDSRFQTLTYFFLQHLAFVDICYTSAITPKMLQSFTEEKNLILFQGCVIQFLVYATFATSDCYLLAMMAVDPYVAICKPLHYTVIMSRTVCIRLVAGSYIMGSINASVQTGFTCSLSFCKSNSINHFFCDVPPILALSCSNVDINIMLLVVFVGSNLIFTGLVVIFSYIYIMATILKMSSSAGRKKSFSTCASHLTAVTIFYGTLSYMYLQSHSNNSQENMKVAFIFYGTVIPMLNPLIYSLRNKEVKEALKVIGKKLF
Outline: as §1

O5AN1 C142Y L289F = test system: T10, O5AN1 C142Y L289F
T10 sequence (whole entry): T1 sequence (whole entry) with T26K, C142Y, S159F, S190C, R197Q, I214V, S221Y, L289F, R309K
Outline: as §1

O5AN1 L289F = test system: T11, O5AN1 L289F
T11 sequence (whole entry): T1 sequence (whole entry) with T26K, S159F, S190C, R197Q, I214V, S221Y, L289F, R309K
Outline: as §1

O5AP2 A105T = test system: T12, O5AP2 A105T
T12 sequence (whole entry): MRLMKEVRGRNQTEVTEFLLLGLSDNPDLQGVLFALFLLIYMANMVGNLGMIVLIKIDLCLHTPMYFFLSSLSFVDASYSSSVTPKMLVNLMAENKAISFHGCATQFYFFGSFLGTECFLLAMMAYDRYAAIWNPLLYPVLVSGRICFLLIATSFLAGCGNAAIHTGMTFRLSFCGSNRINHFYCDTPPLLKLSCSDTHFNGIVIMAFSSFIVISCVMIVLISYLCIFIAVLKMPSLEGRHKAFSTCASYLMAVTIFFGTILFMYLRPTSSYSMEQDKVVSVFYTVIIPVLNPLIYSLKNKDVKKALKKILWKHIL
Outline: as §1

O5AU1 = test system: T13, O5AU1
T13 sequence (whole entry): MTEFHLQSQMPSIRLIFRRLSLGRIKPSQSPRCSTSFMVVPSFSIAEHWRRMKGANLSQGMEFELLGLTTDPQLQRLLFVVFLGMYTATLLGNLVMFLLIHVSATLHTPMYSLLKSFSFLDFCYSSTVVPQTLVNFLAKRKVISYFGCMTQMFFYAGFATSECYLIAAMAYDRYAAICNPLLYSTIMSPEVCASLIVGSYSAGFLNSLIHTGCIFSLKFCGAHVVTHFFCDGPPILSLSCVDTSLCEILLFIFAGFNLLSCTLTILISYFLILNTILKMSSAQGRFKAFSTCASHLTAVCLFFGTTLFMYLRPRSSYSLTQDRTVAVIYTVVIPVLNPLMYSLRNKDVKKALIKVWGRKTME
Outline: as §1

O5H14 = test system: T14, O5H14
T14 sequence (whole entry): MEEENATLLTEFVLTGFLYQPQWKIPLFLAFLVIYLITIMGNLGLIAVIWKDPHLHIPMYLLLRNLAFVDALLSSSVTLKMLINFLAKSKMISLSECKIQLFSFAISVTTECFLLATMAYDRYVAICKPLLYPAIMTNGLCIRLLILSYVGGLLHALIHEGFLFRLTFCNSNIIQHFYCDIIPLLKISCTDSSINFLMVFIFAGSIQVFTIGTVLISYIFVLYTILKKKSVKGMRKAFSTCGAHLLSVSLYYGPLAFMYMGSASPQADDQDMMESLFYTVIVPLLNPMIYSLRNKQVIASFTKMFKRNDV
Outline: as §1

O5H15 V108I S148T T167S = test system: T15, O5H15 V108I S148T T167S
T15 sequence (whole entry): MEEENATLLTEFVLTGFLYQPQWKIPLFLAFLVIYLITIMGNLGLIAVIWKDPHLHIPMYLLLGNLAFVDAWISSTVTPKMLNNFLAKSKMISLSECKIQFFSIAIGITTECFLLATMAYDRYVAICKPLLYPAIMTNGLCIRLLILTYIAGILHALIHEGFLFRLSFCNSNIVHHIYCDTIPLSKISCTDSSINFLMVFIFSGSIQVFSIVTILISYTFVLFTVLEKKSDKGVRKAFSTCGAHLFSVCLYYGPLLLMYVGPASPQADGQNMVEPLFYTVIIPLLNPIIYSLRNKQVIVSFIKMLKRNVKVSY
Outline: as §1

O6C65 T222A = test system: T16, O6C65 T222A
T16 sequence (whole entry): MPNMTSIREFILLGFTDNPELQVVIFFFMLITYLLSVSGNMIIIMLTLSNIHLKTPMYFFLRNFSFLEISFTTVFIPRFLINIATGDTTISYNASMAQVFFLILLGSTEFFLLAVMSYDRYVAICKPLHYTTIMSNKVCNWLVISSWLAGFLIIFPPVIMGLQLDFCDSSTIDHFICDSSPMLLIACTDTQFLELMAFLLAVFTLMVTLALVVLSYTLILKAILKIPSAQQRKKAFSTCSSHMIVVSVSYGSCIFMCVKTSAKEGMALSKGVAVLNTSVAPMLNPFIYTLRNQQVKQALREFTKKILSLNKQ
Outline: as §1

O6C70 L181P = test system: T17, O6C70 L181P
T17 sequence (whole entry): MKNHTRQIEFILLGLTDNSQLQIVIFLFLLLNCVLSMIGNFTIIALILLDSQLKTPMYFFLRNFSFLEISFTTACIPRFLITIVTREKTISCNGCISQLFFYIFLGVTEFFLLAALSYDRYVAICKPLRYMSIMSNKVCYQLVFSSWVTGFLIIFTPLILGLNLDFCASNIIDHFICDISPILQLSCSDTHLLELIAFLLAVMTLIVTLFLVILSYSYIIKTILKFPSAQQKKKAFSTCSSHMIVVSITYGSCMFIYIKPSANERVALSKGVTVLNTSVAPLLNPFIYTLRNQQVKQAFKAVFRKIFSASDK
Outline: as §1

O7E24 S193F P242S = test system: T18, O7E24 S193F P242S
T18 sequence (whole entry): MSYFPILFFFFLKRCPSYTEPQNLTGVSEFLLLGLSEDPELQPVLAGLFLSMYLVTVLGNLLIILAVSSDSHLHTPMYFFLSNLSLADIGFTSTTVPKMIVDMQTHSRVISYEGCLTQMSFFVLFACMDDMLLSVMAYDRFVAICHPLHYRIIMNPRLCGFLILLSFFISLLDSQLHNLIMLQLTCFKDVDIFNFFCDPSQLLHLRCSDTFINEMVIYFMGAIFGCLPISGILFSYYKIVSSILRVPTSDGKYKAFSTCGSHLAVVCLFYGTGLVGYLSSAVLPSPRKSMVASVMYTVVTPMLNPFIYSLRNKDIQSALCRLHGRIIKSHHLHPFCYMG
Outline: as §1

O7E24 = test system: T19, O7E24
T19 sequence (whole entry): T18 sequence (whole entry) with F193S
Outline: as §1

OR10A2 (Homo sapiens) = target: T20, OR10A2 (Homo sapiens) (UniProt Q9H208)
T20 sequence (whole entry): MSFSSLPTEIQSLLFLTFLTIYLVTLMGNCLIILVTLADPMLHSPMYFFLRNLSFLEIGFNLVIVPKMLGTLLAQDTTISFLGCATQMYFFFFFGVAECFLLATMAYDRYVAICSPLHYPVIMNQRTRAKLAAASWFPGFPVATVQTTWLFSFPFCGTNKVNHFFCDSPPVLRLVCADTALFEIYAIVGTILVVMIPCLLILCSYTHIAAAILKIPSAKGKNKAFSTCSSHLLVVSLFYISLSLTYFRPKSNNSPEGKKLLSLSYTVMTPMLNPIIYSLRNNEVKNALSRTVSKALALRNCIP
Outline: as §1

Measured: odorant receptor agonist call

CC1CCCCCCCCCCCC(=O)C1 (centres undefined)
active: O5AN1

Cc1cnc(C)c(C)n1
not listed: O5AN1
inactive: all other assays above

CC1CCCCCCCCCCCCC(=O)C1 (centres undefined)
inactive: OR10A2 (Homo sapiens)
active: O5AN1

CCCCCC(S)C(C)CO (centres undefined)
inactive: OR10A2 (Homo sapiens)

CC1CC=CCCCCCCCCCC(=O)C1 (centres undefined)
active: O5AN1

O=C1CCCCCCC=CCCCCCCC1
active: O5AN1

CCC1OC(=O)C(O)=C1C (centres undefined)
not listed: O5AN1
inactive: all other assays above
